Laboratory results as given in the array DNA melting data of Ke et al. (doi:10.1101/2024.01.08.574731).

How the values were obtained:
[1] = melting temperature; fluorescence melt of hairpins on a sequencing array, two-state fit, raised by 9.35 °C to match UV melts; details: sodium 0.088 M
Outline: (§1)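 Folding enthalpy and melting temperature come from bootstrapped two-state fits to Cy3 fluorescence of library hairpins carrying annealed Cy3 and quencher oligos on a sequenced MiSeq flow cell. Imaging was done in 50 mM Na-HEPES pH 8.0, 25 mM NaCl, stepping by 2.5 °C up to 60 °C, and signals were normalised to pre-quench Cy3 and to control constructs. Results of four replicates were combined by inverse variance, and fitted temperatures were raised by 9.35 °C to match UV melts.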

[2] = folding enthalpy; higher = less favourable; fluorescence melt of hairpins on a sequencing array, two-state fit; details: sodium 0.088 M
Outline: as §1

## GATCTAATAATAGATC ((((((....))))))
[1]
  Tm: 35.5 °C
[2]
  folding enthalpy: -22 kcal/mol

## GATCTAATAGTAGATC ((((((....))))))
[1]
  Tm: 33.7 °C
[2]
  folding enthalpy: -29.4 kcal/mol

## GATCTAATATTAGATC ((((((....))))))
[1]
  Tm: 43.2 °C
[2]
  folding enthalpy: -40.3 kcal/mol

## GATCTAATGATAGATC ((((((....))))))
[1]
  Tm: 36.2 °C
[2]
  folding enthalpy: -20.4 kcal/mol

## GATCTAATGCTAGATC ((((((....))))))
[1]
  Tm: 36.5 °C
[2]
  folding enthalpy: -29.5 kcal/mol

## GATCTAATTGTAGATC ((((((....))))))
[1]
  Tm: 38.8 °C
[2]
  folding enthalpy: -33 kcal/mol

## GATCTACAATAGATC ((((((...))))))
[1]
  Tm: 36.7 °C
[2]
  folding enthalpy: -18.8 kcal/mol

## GATCTACAGATAGATC ((((((....))))))
[1]
  Tm: 37.3 °C
[2]
  folding enthalpy: -26.6 kcal/mol

## GATCTACCATTAGATC ((((((....))))))
[1]
  Tm: 37.9 °C
[2]
  folding enthalpy: -33.2 kcal/mol

## GATCTACCTATAGATC ((((((....))))))
[1]
  Tm: 40.5 °C
[2]
  folding enthalpy: -35 kcal/mol

## GATCTACCTGTAGATC ((((((....))))))
[1]
  Tm: 52.8 °C
[2]
  folding enthalpy: -39.4 kcal/mol

## GATCTACCTTAGATC ((((((...))))))
[1]
  Tm: 39.1 °C
[2]
  folding enthalpy: -32 kcal/mol

## GATCTACGAATAGATC ((((((....))))))
[1]
  Tm: 36.4 °C
[2]
  folding enthalpy: -24 kcal/mol

## GATCTACGATAGATC ((((((...))))))
[1]
  Tm: 35.4 °C
[2]
  folding enthalpy: -19.9 kcal/mol

## GATCTACGATTAGATC ((((((....))))))
[1]
  Tm: 34.9 °C
[2]
  folding enthalpy: -27.4 kcal/mol

## GATCTACGCCTAGATC ((((((....))))))
[1]
  Tm: 42.6 °C
[2]
  folding enthalpy: -33.8 kcal/mol

## GATCTACGCTTAGATC ((((((....))))))
[1]
  Tm: 43.4 °C
[2]
  folding enthalpy: -35.4 kcal/mol

## GATCTACGGATAGATC ((((((....))))))
[1]
  Tm: 37.8 °C
[2]
  folding enthalpy: -23.4 kcal/mol

## GATCTACTAATAGATC ((((((....))))))
[1]
  Tm: 38.9 °C
[2]
  folding enthalpy: -27.3 kcal/mol

## GATCTACTATAGATC ((((((...))))))
[1]
  Tm: 40.5 °C
[2]
  folding enthalpy: -25.1 kcal/mol

## GATCTACTCGTAGATC ((((((....))))))
[1]
  Tm: 53.8 °C
[2]
  folding enthalpy: -50.1 kcal/mol

## GATCTACTCTTAGATC ((((((....))))))
[1]
  Tm: 41.1 °C
[2]
  folding enthalpy: -29.7 kcal/mol

## GATCTACTGGTAGATC ((((((....))))))
[1]
  Tm: 52.8 °C
[2]
  folding enthalpy: -43.6 kcal/mol

## GATCTACTTATAGATC ((((((....))))))
[1]
  Tm: 43 °C
[2]
  folding enthalpy: -29.4 kcal/mol

## GATCTACTTGTAGATC ((((((....))))))
[1]
  Tm: 56.2 °C
[2]
  folding enthalpy: -41.1 kcal/mol

## GATCTACTTTTAGATC ((((((....))))))
[1]
  Tm: 39.8 °C
[2]
  folding enthalpy: -33.1 kcal/mol

## GATCTAGAATAGATC ((((((...))))))
[1]
  Tm: 49.9 °C
[2]
  folding enthalpy: -37.4 kcal/mol

## GATCTAGACCTAGATC ((((((....))))))
[1]
  Tm: 47.2 °C
[2]
  folding enthalpy: -32.8 kcal/mol

## GATCTAGACTTAGATC ((((((....))))))
[1]
  Tm: 47 °C
[2]
  folding enthalpy: -39.3 kcal/mol

## GATCTAGAGGTAGATC ((((((....))))))
[1]
  Tm: 35.1 °C
[2]
  folding enthalpy: -24.4 kcal/mol

## GATCTAGATGTAGATC ((((((....))))))
[1]
  Tm: 39.8 °C
[2]
  folding enthalpy: -27.9 kcal/mol

## GATCTAGATTAGATC ((((((...))))))
[1]
  Tm: 36.2 °C
[2]
  folding enthalpy: -26.3 kcal/mol

## GATCTAGCAATAGATC ((((((....))))))
[1]
  Tm: 47.6 °C
[2]
  folding enthalpy: -39.6 kcal/mol

## GATCTAGCATTAGATC ((((((....))))))
[1]
  Tm: 47.6 °C
[2]
  folding enthalpy: -43.5 kcal/mol

## GATCTAGCCCTAGATC ((((((....))))))
[1]
  Tm: 45.6 °C
[2]
  folding enthalpy: -37 kcal/mol

## GATCTAGCGTAGATC ((((((...))))))
[1]
  Tm: 37.7 °C
[2]
  folding enthalpy: -29.1 kcal/mol

## GATCTAGCGTTAGATC ((((((....))))))
[1]
  Tm: 39.7 °C
[2]
  folding enthalpy: -31.1 kcal/mol

## GATCTAGCTCTAGATC ((((((....))))))
[1]
  Tm: 45.2 °C
[2]
  folding enthalpy: -33.1 kcal/mol

## GATCTAGGAAACTAGACC (.(((((....))))).)
[1]
  Tm: 29.3 °C
[2]
  folding enthalpy: -14.8 kcal/mol

## GATCTAGGAAACTAGGTC ((.((((....)))).))
[1]
  Tm: 38.6 °C
[2]
  folding enthalpy: -34.3 kcal/mol

## GATCTAGGAGTAGATC ((((((....))))))
[1]
  Tm: 40.4 °C
[2]
  folding enthalpy: -30.2 kcal/mol

## GATCTAGGCATAGATC ((((((....))))))
[1]
  Tm: 48.8 °C
[2]
  folding enthalpy: -36.9 kcal/mol

## GATCTAGGCTTAGATC ((((((....))))))
[1]
  Tm: 46.6 °C
[2]
  folding enthalpy: -38.4 kcal/mol

## GATCTAGTACTAGATC ((((((....))))))
[1]
  Tm: 48.7 °C
[2]
  folding enthalpy: -51.4 kcal/mol

## GATCTAGTATTAGATC ((((((....))))))
[1]
  Tm: 47.1 °C
[2]
  folding enthalpy: -37.5 kcal/mol

## GATCTAGTTATAGATC ((((((....))))))
[1]
  Tm: 48.9 °C
[2]
  folding enthalpy: -33.8 kcal/mol

## GATCTAGTTTTAGATC ((((((....))))))
[1]
  Tm: 42.3 °C
[2]
  folding enthalpy: -32.3 kcal/mol

## GATCTATAATAGATC ((((((...))))))
[1]
  Tm: 38.3 °C
[2]
  folding enthalpy: -21.8 kcal/mol

## GATCTATCATAGATC ((((((...))))))
[1]
  Tm: 40.1 °C
[2]
  folding enthalpy: -28 kcal/mol

## GATCTATCGATAGATC ((((((....))))))
[1]
  Tm: 48 °C
[2]
  folding enthalpy: -44.3 kcal/mol

## GATCTATCGTAGATC ((((((...))))))
[1]
  Tm: 38.4 °C
[2]
  folding enthalpy: -12.9 kcal/mol

## GATCTATCGTTAGATC ((((((....))))))
[1]
  Tm: 37.8 °C
[2]
  folding enthalpy: -19.4 kcal/mol

## GATCTATCTATAGATC ((((((....))))))
[1]
  Tm: 47.4 °C
[2]
  folding enthalpy: -38 kcal/mol

## GATCTATGATTAGATC ((((((....))))))
[1]
  Tm: 39.8 °C
[2]
  folding enthalpy: -31.9 kcal/mol

## GATCTATGCATAGATC ((((((....))))))
[1]
  Tm: 49.9 °C
[2]
  folding enthalpy: -43.4 kcal/mol

## GATCTATGCTTAGATC ((((((....))))))
[1]
  Tm: 44.5 °C
[2]
  folding enthalpy: -35.8 kcal/mol

## GATCTATGTCTAGATC ((((((....))))))
[1]
  Tm: 38.5 °C
[2]
  folding enthalpy: -26.6 kcal/mol

## GATCTATGTTAGATC ((((((...))))))
[1]
  Tm: 41.3 °C
[2]
  folding enthalpy: -27.7 kcal/mol

## GATCTATTCGTAGATC ((((((....))))))
[1]
  Tm: 44.8 °C
[2]
  folding enthalpy: -33.5 kcal/mol

## GATCTATTTATAGATC ((((((....))))))
[1]
  Tm: 51.8 °C
[2]
  folding enthalpy: -48.6 kcal/mol

## GATCTATTTCTAGATC ((((((....))))))
[1]
  Tm: 38.9 °C
[2]
  folding enthalpy: -30.2 kcal/mol

## GATCTATTTTTAGATC ((((((....))))))
[1]
  Tm: 44.3 °C
[2]
  folding enthalpy: -42.5 kcal/mol

## GATCTCAAAAGAGATC ((((((....))))))
[1]
  Tm: 48.5 °C
[2]
  folding enthalpy: -29.8 kcal/mol

## GATCTCAAACGAGATC ((((((....))))))
[1]
  Tm: 50.2 °C
[2]
  folding enthalpy: -41.4 kcal/mol

## GATCTCAACGAGATC ((((((...))))))
[1]
  Tm: 55.8 °C
[2]
  folding enthalpy: -35.5 kcal/mol

## GATCTCAAGGGAGATC ((((((....))))))
[1]
  Tm: 50.8 °C
[2]
  folding enthalpy: -28.6 kcal/mol

## GATCTCACTCGAGATC ((((((....))))))
[1]
  Tm: 52.1 °C
[2]
  folding enthalpy: -50.8 kcal/mol

## GATCTCACTTGAGATC ((((((....))))))
[1]
  Tm: 54.1 °C
[2]
  folding enthalpy: -39 kcal/mol

## GATCTCAGAGGAGATC ((((((....))))))
[1]
  Tm: 50.8 °C
[2]
  folding enthalpy: -32.9 kcal/mol

## GATCTCAGATGAGATC ((((((....))))))
[1]
  Tm: 52.5 °C
[2]
  folding enthalpy: -36.3 kcal/mol

## GATCTCAGTGAGATC ((((((...))))))
[1]
  Tm: 53.1 °C
[2]
  folding enthalpy: -31.9 kcal/mol

## GATCTCAGTTGAGATC ((((((....))))))
[1]
  Tm: 54.2 °C
[2]
  folding enthalpy: -34.5 kcal/mol
